Data on eight compounds can be found in ChEMBL document CHEMBL1147824, “Synthesis, biological activity, and DNA-damage profile of platinum-threading intercalator conjugates designed to target adenine” (J Med Chem, 2006).

One assay deals with HL-60. Kind of assay: Cytotoxicity against human HL60 cell line by MTS assay. In kind it is functional, cell-based. A digest of the protocol:
(§1)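 Cells kept at 37 °C in humidified 5% CO2/95% air and seeded at 700 cells/well (H460) or 27 500 cells/well (HL-60). Log-phase cells were exposed in triplicate to serial drug dilutions for 72 h; stocks in DMSO, PBS or DMF, final organic solvent under 0.1%. MTS/PMS added for 3 h, A490 read. IC50 from sigmoidal dose-response fit; mean of at least three experiments.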

In the next assay the test system is NCI-H460. Kind of assay: Cytotoxicity against human H460 cell line by MTS assay. In kind it is functional, cell-based. The method, boiled down: as §1
In general terms: Tetrazolium dyes change colour on reduction, which living cells bring about.

Usually IC50 stands for the concentration at which inhibition is half-maximal. Read a low IC50 as inhibition by little substance. As for `CNC(=S)N(C)CCNc1c2ccccc2nc2ccccc12`, the IC50 in the assay on HL-60 is 11.5 µM; with NCI-H460 it was 9.5 µM.

Take `CCNC(=O)NCCNC(=O)c1cccc2c(NCCN(C)/C(S)=N/C)c3ccccc3nc12`: the IC50 in the assay with HL-60 and in the assay on NCI-H460 was greater than 100 µM in each case.

In the case of `CCNC(=O)NCCCCNC(=O)c1cccc2c(NCCN(C)/C(S)=N/C)c3ccccc3nc12`, the IC50 in the assay on HL-60 and with NCI-H460 was greater than 100 µM each time.

Regarding `C/N=C(\S)N(C)CCNc1c2ccccc2nc2c(C(=O)NCCNC(=O)Nc3ccccc3)cccc12`, the IC50 in the assay on HL-60 was greater than 50 µM; with NCI-H460, 31.9 µM.

`C/N=C(\S)N(C)CCNc1c2ccccc2nc2c(C(=O)NCCCCNC(=O)Nc3ccccc3)cccc12`: the IC50 came to 0.39 µM in the assay on HL-60 and 3.1 µM in the assay on NCI-H460.

In the case of `C/N=C(\S)N(C)CCNc1c2ccccc2nc2c(C(=O)NCCN(C)C)cccc12`, the IC50 turned out to be 1.4 µM in the assay with HL-60 and 2.2 µM with NCI-H460.

In the case of `C/N=C(\S)N(C)CCNc1c2ccccc2nc2c(C(=O)NCCO)cccc12`, the IC50 was 27.4 µM in the assay with HL-60 and 41.1 µM in the assay on NCI-H460.

Consider `C/N=C(\S)N(C)CCNc1c2ccccc2nc2c(C(=O)NCCOC(C)=O)cccc12`, for which the half-maximal inhibitory concentration (IC50) with HL-60 stood at 29.5 µM; with NCI-H460, 17.6 µM.
